“Also recorded” adds a separate entry of the source.
Assay: Phase I dose escalation: MTD, DLTs and toxicities
Assay type: in vivo, human
In short: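 Open-label, four-centre, 3+3 escalation in metastatic solid-tumour patients. Test compound taken orally from 2 mg, QD (2–96 mg) then BID (48–72 mg), in continuous 4-week cycles after a single-dose run-in with 5–7 day washout. Toxicities graded by CTCAE v4.03. DLTs assessed over run-in plus first cycle. MTD: highest level with ≤1 of 6 patients showing DLT. Descriptive statistics.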

## CS(=O)(=O)N1CCc2c(-c3cnc(N)nc3)nc(N3CCOCC3)nc21 [CH5132799]
2 mg QD (n=3), grade 1-2
  Treatment-related dry skin, number of patients: 1
  Treatment-related fatigue, number of patients: 2
  Treatment-related nausea, number of patients: 1
4 mg QD (n=3), grade 1-2
  Treatment-related nausea, number of patients: 1
  Treatment-related rash, number of patients: 1
8 mg QD (n=3), grade 1-2
  Treatment-related fatigue, number of patients: 1
  Treatment-related rash, number of patients: 1
  Treatment-related stomatitis, number of patients: 1
8 mg QD (n=3), grade 3-4
  Treatment-related anemia, number of patients: 1
16 mg QD (n=3), grade 1-2
  Treatment-related decreased appetite, number of patients: 1
  Treatment-related fatigue, number of patients: 1
  Treatment-related nausea, number of patients: 2
32 mg QD (n=4), grade 1-2
  Treatment-related decreased appetite, number of patients: 2
  Treatment-related fatigue, number of patients: 1
  Treatment-related nausea, number of patients: 1
48 mg BID
  Patients with DLT (grade 3 LFT/transaminase elevation): one of seven
48 mg BID (n=7), grade 1-2
  Treatment-related abdominal pain, number of patients: 1
  Treatment-related diarrhea, number of patients: 4
  Treatment-related dry skin, number of patients: 2
  Treatment-related fatigue, number of patients: 1
  Treatment-related rash, number of patients: 1
  Treatment-related stomatitis, number of patients: 3
48 mg BID (n=7), grade 3-4
  Treatment-related anemia, number of patients: 1
  Treatment-related hyperglycemia, number of patients: 1
48 mg BID cohort
  Grade ≥3 gastrointestinal AEs: No grade ≥3 gastrointestinal AEs
56 mg BID
  Patients with DLTs: Two of five
56 mg BID (n=5), grade 1-2
  Treatment-related abdominal pain, number of patients: 1
  Treatment-related anemia, number of patients: 1
  Treatment-related decreased appetite, number of patients: 2
  Treatment-related diarrhea, number of patients: 2
  Treatment-related fatigue, number of patients: 3
  Treatment-related nausea, number of patients: 3
  Treatment-related rash, number of patients: 3
  Treatment-related stomatitis, number of patients: 4
  Treatment-related vomiting, number of patients: 3
56 mg BID (n=5), grade 3-4
  Treatment-related diarrhea, number of patients: 2
  Treatment-related hyperglycemia, number of patients: 2
  Treatment-related stomatitis, number of patients: 1
56 mg QD (n=3), grade 1-2
  Treatment-related abdominal pain, number of patients: 1
  Treatment-related diarrhea, number of patients: 2
  Treatment-related dry skin, number of patients: 1
  Treatment-related nausea, number of patients: 1
  Treatment-related rash, number of patients: 1
72 mg BID
  Patients with DLTs: two of three
72 mg BID (n=3), grade 1-2
  Treatment-related anemia, number of patients: 1
  Treatment-related decreased appetite, number of patients: 2
  Treatment-related diarrhea, number of patients: 2
  Treatment-related fatigue, number of patients: 1
  Treatment-related nausea, number of patients: 1
  Treatment-related stomatitis, number of patients: 1
  Treatment-related vomiting, number of patients: 1
72 mg BID (n=3), grade 3-4
  Treatment-related abdominal pain, number of patients: 1
  Treatment-related fatigue, number of patients: 1
  Treatment-related hyperglycemia, number of patients: 1
96 mg QD (n=4), grade 1-2
  Treatment-related anemia, number of patients: 1
  Treatment-related decreased appetite, number of patients: 1
  Treatment-related diarrhea, number of patients: 3
  Treatment-related dry skin, number of patients: 2
  Treatment-related fatigue, number of patients: 1
  Treatment-related nausea, number of patients: 2
  Treatment-related rash, number of patients: 2
  Treatment-related stomatitis, number of patients: 2
  Treatment-related vomiting, number of patients: 2
96 mg QD (n=4), grade 3-4
  Treatment-related diarrhea, number of patients: 2
BID dosing schedule
  Patients with Grade ≥3 hyperglycemia: Five
BID schedule, oral, 28-day cycles, patients with solid tumors
  Maximum tolerated dose (MTD): 48 mg
BID, oral
  Recommended phase 2 dose (RP2D): 48 mg
Cohort 7b, 48 mg BID, N=7, Cycle 1 Day 8
  DLT: grade 3 elevated LFT at Cycle 1 Day 8
Cohort 8, 72 mg BID, N=3, Cycle 1
  DLT: grade 3 cerebral encephalopathy; also recorded: grade 3 Fatigue
Cohort 9, 56 mg BID, N=5
  DLT: grade 3 Diarrhea and stomatitis
QD schedule
  DLTs: No DLTs
QD schedule, 2-96 mg, oral
  Maximum tolerated dose (MTD): not reached at 96 mg
All DLTs
  Reversibility of DLTs: reversible
All dose levels
  Grade 4 diarrhea: no grade 4 diarrhea reported
  Patients with grade 3 diarrhea: Four
All dose levels, Total (n=38)
  Treatment-related abdominal pain, number (%) of patients: 4 (11%)
  Treatment-related anemia, number (%) of patients: 5 (13%)
  Treatment-related decreased appetite, number (%) of patients: 8 (21%)
  Treatment-related diarrhea, number (%) of patients: 13 (34%)
  Treatment-related dry skin, number (%) of patients: 6 (16%)

Source: paper PMC4254850 (Clinical cancer research : an official journal of the …, 2014)
